Data: ChEMBL document CHEMBL1156546, “Synthesis and positive inotropic activity of N-(4,5-dihydro-[1,2,4]triazolo[4,3-a]quinolin-7-yl)-2-(piperazin-1-yl)acetamide derivatives” (2008)
The source made the active and inactive calls. The rule behind the calls is not given here.

How the values were obtained:
Oryctolagus cuniculus [1] = species on record: Oryctolagus cuniculus; experiment: Inotropic effect on isolated rabbit heart assessed as increase in left atrium stroke volume; assay type: functional, Cardiac atrium; design: concentration or dose not given beside the values
Method in brief: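 Isolated perfused rabbit left atrium, HEPES buffer pH 7.4 (mM: 118 NaCl, 4.7 KCl, 2.5 CaCl2, 1.2 MgCl2, 25 NaHCO3, 10 glucose, 10 HEPES; 0.1% BSA) pumped at 1.25 mL/min. 60 min stabilization, pacing 1.5 Hz. Single dose 3×10^-5 M (DMSO stock diluted in buffer) after control cycle; 12-min cycles, stroke volume read every 2 min. Reported as % stroke volume increase, means ± SE, ANOVA.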

Oryctolagus cuniculus [2] = species on record: Oryctolagus cuniculus; experiment: Chronotropic effect on isolated rabbit heart assessed as change in heart beats; assay type: functional
Method in brief: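 Heart rate measured in isolated rabbit hearts from the electrocardiogram in a volume conduction model. Samples at 3×10^-5 M, dissolved in DMSO and diluted in HEPES buffer. Rate recorded before (control) and after sample. Means ± SE, repeated measures compared by ANOVA, P < 0.05.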

SMILES: O=C(CN1CCN(Cc2ccc3c(c2)OCO3)CC1)Nc1ccc2c(c1)CCc1nnc(Cc3ccccc3)n1-2
- Activity (Oryctolagus cuniculus [1]): 5.2%
- Activity (Oryctolagus cuniculus [2]): 89.2 bpm

SMILES: O=C(CN1CCN(Cc2ccccc2)CC1)Nc1ccc2c(c1)CCc1nnc(Cc3ccccc3)n1-2
- Activity (Oryctolagus cuniculus [1]): 13.2%
- Activity (Oryctolagus cuniculus [2]): 109.3 bpm

SMILES: Cc1nnc2n1-c1ccc(NC(=O)CN3CCN(C(=O)c4ccccc4)CC3)cc1CC2
- Activity (Oryctolagus cuniculus [1]; Cardiac atrium): inactive

SMILES: Cc1nnc2n1-c1ccc(NC(=O)CN3CCN(Cc4ccccc4Br)CC3)cc1CC2
- Activity (Oryctolagus cuniculus [1]; Cardiac atrium): inactive

SMILES: COc1cc(CN2CCN(CC(=O)Nc3ccc4c(c3)CCc3nnc(C)n3-4)CC2)ccc1OCc1ccccc1
- Activity (Oryctolagus cuniculus [1]): 9%
- Activity (Oryctolagus cuniculus [2]): 111.5 bpm

SMILES: Cc1nnc2n1-c1ccc(NC(=O)CN3CCN(C(=O)c4cccc([N+](=O)[O-])c4)CC3)cc1CC2
- Activity (Oryctolagus cuniculus [1]; Cardiac atrium): inactive

SMILES: Cc1[nH]c(=O)c(C#N)cc1-c1ccncc1 [MILRINONE]
- Activity (Oryctolagus cuniculus [1]): 4.7%

SMILES: O=C(CN1CCN(C(=O)c2cccc(Cl)c2)CC1)Nc1ccc2c(c1)CCc1nnc(Cc3ccccc3)n1-2
- Activity (Oryctolagus cuniculus [1]): 2.4%

SMILES: Cc1nnc2n1-c1ccc(NC(=O)CN3CCN(Cc4ccc5c(c4)OCO5)CC3)cc1CC2
- Activity (Oryctolagus cuniculus [1]): 5.1%
- Activity (Oryctolagus cuniculus [2]): 136.9 bpm

SMILES: Cc1cccc(C(=O)N2CCN(CC(=O)Nc3ccc4c(c3)CCc3nnc(Cc5ccccc5)n3-4)CC2)c1
- Activity (Oryctolagus cuniculus [1]): 0.5%

SMILES: Cc1cccc(C(=O)N2CCN(CC(=O)Nc3ccc4c(c3)CCc3nnc(C)n3-4)CC2)c1
- Activity (Oryctolagus cuniculus [1]): 8.8%

SMILES: Cc1ccc(C(=O)N2CCN(CC(=O)Nc3ccc4c(c3)CCc3nnc(C)n3-4)CC2)cc1
- Activity (Oryctolagus cuniculus [1]): 1.3%

SMILES: COc1ccc(C(=O)N2CCN(CC(=O)Nc3ccc4c(c3)CCc3nnc(C)n3-4)CC2)cc1OC
- Activity (Oryctolagus cuniculus [1]): 5.3%
- Activity (Oryctolagus cuniculus [2]): 129.2 bpm

SMILES: Cc1nnc2n1-c1ccc(NC(=O)CN3CCN(C(=O)c4cccc(Cl)c4)CC3)cc1CC2
- Activity (Oryctolagus cuniculus [1]; Cardiac atrium): inactive

SMILES: Cc1ccc(C(=O)N2CCN(CC(=O)Nc3ccc4c(c3)CCc3nnc(Cc5ccccc5)n3-4)CC2)cc1
- Activity (Oryctolagus cuniculus [1]): 0.7%

SMILES: CC(=O)N1CCN(CC(=O)Nc2ccc3c(c2)CCc2nnc(C)n2-3)CC1
- Activity (Oryctolagus cuniculus [1]; Cardiac atrium): inactive

SMILES: COc1ccc(CN2CCN(CC(=O)Nc3ccc4c(c3)CCc3nnc(C)n3-4)CC2)cc1
- Activity (Oryctolagus cuniculus [1]): 10.1%
- Activity (Oryctolagus cuniculus [2]): 105.6 bpm

SMILES: O=C(CN1CCN(C(=O)c2ccccc2)CC1)Nc1ccc2c(c1)CCc1nnc(Cc3ccccc3)n1-2
- Activity (Oryctolagus cuniculus [1]; Cardiac atrium): inactive

SMILES: Cc1nnc2n1-c1ccc(NC(=O)CN3CCN(Cc4ccccc4)CC3)cc1CC2
- Activity (Oryctolagus cuniculus [1]; Cardiac atrium): inactive

SMILES: Cc1nnc2n1-c1ccc(NC(=O)CN3CCN(C(=O)c4ccc([N+](=O)[O-])cc4)CC3)cc1CC2
- Activity (Oryctolagus cuniculus [1]; Cardiac atrium): inactive
